The text below walks through data of ChEMBL document CHEMBL1137343, “4-arylazo-3,5-diamino-1H-pyrazole CDK inhibitors: SAR study, crystal structure in complex with CDK2, selectivity, and cellular effects” (J Med Chem, 2006).

Type in all cases: functional, Homo sapiens
The test system of assay [1] is HT-29. The assay is described as follows: Inhibition of EpCAM mRNA synthesis in HT29 cells measured as number of copies per 10^6 cells by RT PCR at 70 uM after 12 hrs. In outline: (§1)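 HT-29 cells (5 × 10⁶) treated for 3, 6 or 12 h; total RNA extracted with TRI reagent, 3 µg reverse transcribed with random primers and M-MLV RT (42 °C, 60 min). Absolute transcript copies quantified by TaqMan real-time PCR, 50 cycles, against diluted gene-specific amplicon standards (30–1 000 000 copies); duplicate PCR per sample; values are means of four determinations ± SD.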

Assay [2] has as its system HT-29. Kind of assay: Cell cycle arrest in HT29 cells by accumulation at S phase at 70 uM after 3 hrs. The method, boiled down:
(§2)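 Subconfluent, asynchronous HT-29 cells were treated 3, 6 or 12 h, then pulsed with 10 µM BrdU for 30 min at 37 °C. Cells were fixed in ice-cold 70% ethanol, DNA denatured in 2 M HCl and neutralised with borate. Staining used FITC anti-BrdU, then propidium iodide (0.1 mg/mL) with RNase A. Analysis by flow cytometry with 488 nm laser.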

Assay [3] deals with HT-29. The assay is described as follows: Cell cycle arrest in HT29 cells by accumulation at G0/G1 phase at 70 uM after 6 hrs. In outline:
as §2

The subject of assay [4] is HT-29. Kind of assay: Cell cycle arrest in HT29 cells by accumulation at G0/G1 phase at 70 uM after 3 hrs. In outline:
as §2

The test system of assay [5] is HT-29. The assay is described as follows: Cell cycle arrest in HT29 cells by accumulation at G2/M phase at 70 uM after 12 hrs. In outline:
as §2

The subject of assay [6] is HT-29. Kind of assay: Inhibition of GAPDH mRNA synthesis in HT29 cells measured as number of copies per 10^6 cells by RT PCR at 70 uM after 12 hrs. The method, boiled down:
as §1

For assay [7], the system named is HT-29. Kind of assay: Inhibition of GAPDH mRNA synthesis in HT29 cells measured as number of copies per 10^6 cells by RT PCR at 70 uM after 6 hrs. In outline:
as §1

Assay [8] concerns HT-29. The assay is described as follows: Inhibition of EpCAM mRNA synthesis in HT29 cells measured as number of copies per 10^6 cells by RT PCR at 70 uM after 6 hrs. The method, boiled down:
as §1

Assay [9] has as its system HT-29. The assay is described as follows: Inhibition of GAPDH mRNA synthesis in HT29 cells measured as number of copies per 10^6 cells by RT PCR at 70 uM after 3 hrs. The method, boiled down:
as §1

In assay [10] the test system is HT-29. Kind of assay: Cell cycle arrest in HT29 cells by accumulation at S phase at 70 uM after 6 hrs. In outline:
as §2

In assay [11] the test system is HT-29. Kind of assay: Cell cycle arrest in HT29 cells by accumulation at G2/M phase at 70 uM after 6 hrs. The method, boiled down:
as §2

Assay [12] relates to HT-29. Kind of assay: Cell cycle arrest in HT29 cells by accumulation at G0/G1 phase at 70 uM after 12 hrs. In outline: as §2
Assay [13] concerns HT-29. The assay is described as follows: Inhibition of CEA mRNA synthesis in HT29 cells measured as number of copies per 10^6 cells by RT PCR at 70 uM after 6 hrs. In outline:
(§3)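 HT-29 cells were treated 3, 6 or 12 h; total RNA extracted with TRI reagent. 3 µg RNA reverse-transcribed with random primers and M-MLV RT at 42 °C for 60 min. CEA transcripts quantified by TaqMan real-time PCR: 50 cycles of 95 °C 15 s and 65 °C 15 s. Absolute copies came from amplicon standards of 30 to 10^6 copies, expressed per 10^6 cells. Samples run in duplicate PCR; values average of four determinations ± SD.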

Assay [14] relates to HT-29. The assay is described as follows: Inhibition of CEA mRNA synthesis in HT29 cells measured as number of copies per 10^6 cells by RT PCR at 70 uM after 12 hrs. In outline:
as §3

For assay [15], the system named is HT-29. Kind of assay: Cell cycle arrest in HT29 cells by accumulation at S phase at 70 uM after 12 hrs. The method, boiled down: as §2
The test system of assay [16] is HT-29. The assay is described as follows: Cell cycle arrest in HT29 cells by accumulation at G2/M phase at 70 uM after 3 hrs. In outline: as §2
Assay [17] deals with HT-29. Kind of assay: Inhibition of EpCAM mRNA synthesis in HT29 cells measured as number of copies per 10^6 cells by RT PCR at 70 uM after 3 hrs. In outline:
as §1

The subject of assay [18] is HT-29. Kind of assay: Inhibition of CEA mRNA synthesis in HT29 cells measured as number of copies per 10^6 cells by RT PCR at 70 uM after 3 hrs. The method, boiled down: as §3

`CC[C@H](CO)Nc1nc(NCc2ccccc2)c2ncn(C(C)C)c2n1` [SELICICLIB]: the Activity with HT-29 [1] was determined as 6863365; in the assay with HT-29 [2] it was 1.1%; in the assay with HT-29 [3], 44%; with HT-29 [4], 48%; with HT-29 [5], 34.5%; with HT-29 [6], 3926015. The Activity in the assay with HT-29 [7] is on record as 3146605; in the assay with HT-29 [8] it was 6151085; with HT-29 [9], 3945095; in the assay with HT-29 [10], 0.1%; in the assay with HT-29 [11], 55.9%; in the assay with HT-29 [12], 64.5%. Besides, the Activity in the assay with HT-29 [13] is reported as 19150; with HT-29 [14], 24350; in the assay on HT-29 [15], 1.1%; with HT-29 [16], 50.9%; in the assay on HT-29 [17], 8258813; in the assay with HT-29 [18] it was 30568.
